Results: ChEMBL document CHEMBL4004822, “Thienopyrimidinone Based Sirtuin-2 (SIRT2)-Selective Inhibitors Bind in the Ligand Induced Selectivity Pocket” (J Med Chem, 2017)
Calls of active or inactive are those of the source. No cut-off for these calls is given here.

Tests used:
[1] = species on record: Homo sapiens; assay: Selectivity ratio of IC50 for recombinant human N-terminal GST-tagged SIRT3 (101 to 399 residues) expressed in Escherichia coli to IC50 for recombinant human C-terminal His-tagged SIRT2 (50 to 389 end residues) expressed in Escherichia coli
[2] = target: T1, NAD-dependent protein deacetylase sirtuin-2 (Homo sapiens, UniProt Q8IXJ6); assay: Inhibition of recombinant human C-terminal His-tagged SIRT2 (50 to 389 end residues) expressed in Escherichia coli using p53 derived (379 to 382 residues) fluorogenic peptide substrate RHKK(Ac)-AMC preincubated for 10 mins followed by substrate addition in presence of NAD+ by fluorescence assay
T1 sequence (Q8IXJ6 whole entry): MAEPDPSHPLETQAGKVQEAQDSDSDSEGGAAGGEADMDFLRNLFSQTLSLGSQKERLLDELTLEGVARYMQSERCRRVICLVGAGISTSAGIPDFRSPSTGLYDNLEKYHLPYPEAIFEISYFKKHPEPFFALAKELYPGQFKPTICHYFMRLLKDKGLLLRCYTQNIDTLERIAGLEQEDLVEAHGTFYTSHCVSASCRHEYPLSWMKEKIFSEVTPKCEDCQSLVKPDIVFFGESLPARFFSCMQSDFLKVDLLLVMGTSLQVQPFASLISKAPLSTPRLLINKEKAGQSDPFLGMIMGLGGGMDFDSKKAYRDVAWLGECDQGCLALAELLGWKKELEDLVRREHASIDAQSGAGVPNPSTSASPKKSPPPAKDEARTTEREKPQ
Method in brief: (§1)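 Two-step fluorogenic assay with p53 379–382 RHKK(Ac)-AMC. Compound (from 10 mM DMSO stock) preincubated ~10 min with human SIRT before substrate addition. Developer then releases fluorophore, read at ex 360/em 460 nm.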

[3] = target: T2, NAD-dependent protein deacetylase sirtuin-2 (Homo sapiens) (UniProt Q8IXJ6); assay: Inhibition of SIRT2 in human MCF7 cells assessed as increase in alpha-tubulin K40 acetylation level at 10 to 50 uM after 24 hrs in presence of TSA by Western blot analysis; type: cell-based
T2 sequence (whole entry): T1 sequence (Q8IXJ6 whole entry)
Method in brief: (§2)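 MCF-7 cells (ATCC, authenticated) kept in DMEM with 10% FCS, penicillin/streptomycin and 2 mM glutamine at 37 °C under 10% CO2. Treated 24 h with compound at 0, 1, 10, 20, 30 or 50 μM plus 50 nM TSA to block non-sirtuin HDACs. NP40 lysates (20 μg protein, BCA-quantified) run on SDS-PAGE and Western blotted for acetyl-K40 α-tubulin, total α-tubulin and β-actin; ECL detection.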

[4] = target: T2, NAD-dependent protein deacetylase sirtuin-2 (Homo sapiens); assay: Inhibition of SIRT2 in human MCF7 cells assessed as increase in alpha-tubulin K40 acetylation level after 24 hrs in presence of TSA by Western blot analysis; type: cell-based; method in brief: as §2
[5] = target: T3, NAD-dependent protein deacetylase sirtuin-3, mitochondrial (Homo sapiens, UniProt Q9NTG7); assay: Inhibition of recombinant human N-terminal GST-tagged SIRT3 (101 to 399 residues) expressed in Escherichia coli using p53 derived (379 to 382 residues) fluorogenic peptide substrate RHKK(Ac)-AMC) preincubated for 10 mins followed by substrate addition in presence of NAD+ by fluorescence assay
T3 sequence (Q9NTG7 whole entry): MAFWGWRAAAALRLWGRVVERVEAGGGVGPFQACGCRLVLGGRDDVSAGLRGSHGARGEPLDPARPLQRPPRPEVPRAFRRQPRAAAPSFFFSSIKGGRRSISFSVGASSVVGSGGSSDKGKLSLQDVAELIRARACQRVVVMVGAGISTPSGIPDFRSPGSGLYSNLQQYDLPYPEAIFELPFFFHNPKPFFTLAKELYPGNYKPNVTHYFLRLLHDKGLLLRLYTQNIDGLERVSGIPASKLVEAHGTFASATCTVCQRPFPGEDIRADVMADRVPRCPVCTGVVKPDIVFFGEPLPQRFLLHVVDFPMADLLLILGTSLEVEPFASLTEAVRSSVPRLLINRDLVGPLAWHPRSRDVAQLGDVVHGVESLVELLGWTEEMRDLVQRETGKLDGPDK

[6] = species on record: Homo sapiens; assay: Selectivity ratio of IC50 for recombinant human N-terminal His-tagged SIRT1 (1 to 747 end residues) expressed in Escherichia coli to IC50 for recombinant human C-terminal His-tagged SIRT2 (50 to 389 end residues) expressed in Escherichia coli
[7] = target: T4, NAD-dependent protein deacetylase sirtuin-1 (Homo sapiens, UniProt Q96EB6); assay: Inhibition of recombinant human N-terminal His-tagged SIRT1 (1 to 747 end residues) expressed in Escherichia coli using p53 derived (379 to 382 residues) fluorogenic peptide substrate RHKK(Ac)-AMC preincubated for 10 mins followed by substrate addition in presence of NAD+ by fluorescence assay; method in brief: as §1
T4 sequence (Q96EB6 whole entry): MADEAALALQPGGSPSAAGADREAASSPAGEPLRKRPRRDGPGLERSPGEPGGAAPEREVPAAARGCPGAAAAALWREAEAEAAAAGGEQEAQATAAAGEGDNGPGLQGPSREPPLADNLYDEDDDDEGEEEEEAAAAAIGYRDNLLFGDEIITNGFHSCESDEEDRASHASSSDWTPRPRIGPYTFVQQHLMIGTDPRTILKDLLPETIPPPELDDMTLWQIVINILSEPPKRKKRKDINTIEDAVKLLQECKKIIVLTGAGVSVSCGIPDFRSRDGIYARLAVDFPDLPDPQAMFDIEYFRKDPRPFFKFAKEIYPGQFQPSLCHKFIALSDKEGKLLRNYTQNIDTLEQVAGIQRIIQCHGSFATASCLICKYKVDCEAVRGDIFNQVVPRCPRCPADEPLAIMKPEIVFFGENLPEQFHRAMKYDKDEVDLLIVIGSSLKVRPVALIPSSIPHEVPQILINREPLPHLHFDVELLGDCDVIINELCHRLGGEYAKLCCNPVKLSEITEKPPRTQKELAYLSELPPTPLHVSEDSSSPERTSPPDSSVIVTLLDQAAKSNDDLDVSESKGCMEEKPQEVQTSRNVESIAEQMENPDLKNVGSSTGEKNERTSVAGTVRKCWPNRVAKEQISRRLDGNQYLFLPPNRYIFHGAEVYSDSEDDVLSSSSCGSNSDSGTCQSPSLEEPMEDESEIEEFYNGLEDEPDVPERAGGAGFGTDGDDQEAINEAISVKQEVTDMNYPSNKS

[8] = target: T2, NAD-dependent protein deacetylase sirtuin-2 (Homo sapiens); assay: Inhibition of recombinant human C-terminal His-tagged SIRT2 (50 to 389 end residues) expressed in Escherichia coli at 10 uM using p53 derived (379 to 382 residues) fluorogenic peptide substrate RHKK(Ac)-AMC preincubated for 10 mins followed by substrate addition in presence of NAD+ by fluorescence assay relative to control; method in brief: as §1
[9] = target: T2, NAD-dependent protein deacetylase sirtuin-2 (Homo sapiens); assay: Inhibition of SIRT2 in human MCF7 cells assessed as increase in alpha-tubulin K40 acetylation level at 1 to 50 uM after 24 hrs in presence of TSA by Western blot analysis; type: cell-based; method in brief: as §2

Structure (SMILES)	IC50 [2] [µM]	inhibition [8] [%]	also measured
O=c1c2c3c(sc2ncn1Cc1ccccc1)CC(NCC1CCCO1)CC3 (stereo not drawn)		22	inhibition [9]: inactive
Cc1nn(C)c(C)c1CNC1CCc2c(sc3ncn(Cc4cccc5ccccc45)c(=O)c23)C1 (stereo not drawn)	4.2	85	
O=c1c2c3c(sc2ncn1Cc1cccc2cccnc12)CC(NCc1ccccc1Cl)CC3 (stereo not drawn)	3.8	85	
COc1ccc(CNC2CCc3c(sc4ncn(Cc5cccc6ccccc56)c(=O)c34)C2)cn1 (stereo not drawn)	7.59	75	
COc1ccccc1Cn1cnc2sc3c(c2c1=O)CCC(NC1CCc2ccccc21)C3 (stereo not drawn)	16.3	70	
COc1ccc(CNC2CCc3c(sc4ncn(Cc5c(OC)ccc6ccccc56)c(=O)c34)C2)cc1 (stereo not drawn)	0.65	96	IC50 [7]: 119 µM
COc1ccc2ccccc2c1Cn1cnc2sc3c(c2c1=O)CCC(NC1CCCC1)C3 (stereo not drawn)	1.18	99	
O=c1c2c3c(sc2ncn1Cc1cccc2cccnc12)CC(NCCC1CCCCC1)CC3 (stereo not drawn)	5.85	81	
COc1ccc2ccccc2c1Cn1cnc2sc3c(c2c1=O)CCC(NCc1ccco1)C3 (stereo not drawn)	5.24	78	
COc1ccc(Cn2cnc3sc4c(c3c2=O)CCC(NC2CCOCC2)C4)c2ccccc12 (stereo not drawn)	5.06	81	
O=c1c2c3c(sc2ncn1Cc1cccc(-c2ccccc2)c1)CC(NC1CCOCC1)CC3 (stereo not drawn)	1.74	93	
COc1ccc2ccccc2c1Cn1cnc2sc3c(c2c1=O)CCC(NCCc1ccncc1)C3 (stereo not drawn)	2.75	95	
Cc1nn(C)c(C)c1CNC1CCc2c(sc3ncn(Cc4ccc5ccccc5c4)c(=O)c23)C1 (stereo not drawn)	7.43	87	
COc1ccc2ccccc2c1Cn1cnc2sc3c(c2c1=O)CCC(NCC1CCOC1)C3 (stereo not drawn)	6.03	85	
O=c1c2c3c(sc2ncn1Cc1cccc2cccnc12)CC(NCc1cccc(F)c1)CC3 (stereo not drawn)	1.72	94	
COc1ccc2ccccc2c1Cn1cnc2sc3c(c2c1=O)CCC(NCc1ccncc1)C3 (stereo not drawn)	1.2	95	
O=c1c2c3c(sc2ncn1Cc1cccc2ccccc12)CC(NCc1ccccn1)CC3 (stereo not drawn)	7.68	81	

The remaining molecules from weak to strong by IC50 [2], led by results:

IC50 [2] [µM]	inhibition [8] [%]	Structure (SMILES)	also measured
10.2	76	COc1ccc(CNC2CCc3c(sc4ncn(Cc5ccc6ccccc6c5)c(=O)c34)C2)cn1 (stereo not drawn)	
9.57	80	O=c1c2c3c(sc2ncn1Cc1cccc2ccccc12)CC(NCCc1cccnc1)CC3 (stereo not drawn)	
7.61	70	O=c1c2c3c(sc2ncn1Cc1cccc2ccccc12)CC(NCc1ccco1)CC3 (stereo not drawn)	
5.45	71	O=c1c2c3c(sc2ncn1Cc1ccc2ccccc2c1)CC(NCc1ccccc1)CC3 (stereo not drawn)	
4.22	75	COc1ccccc1CNC1CCc2c(sc3ncn(Cc4ccc5ccccc5c4)c(=O)c23)C1 (stereo not drawn)	
4	87	COc1ccc2ccccc2c1Cn1cnc2sc3c(c2c1=O)CCC(NCc1c(C)noc1C)C3 (stereo not drawn)	
3.68	83	O=c1c2c3c(sc2ncn1Cc1cccc2cccnc12)CC(NCc1ccncc1)CC3 (stereo not drawn)	
3.36	89	COc1ccc(CNCCc2sc3ncn(Cc4c(OC)ccc5ccccc45)c(=O)c3c2C)cc1	
3.12	83	COc1ccc2ccccc2c1Cn1cnc2sc3c(c2c1=O)CCC(NCc1ccccn1)C3 (stereo not drawn)	
2.92	91	O=c1c2c3c(sc2ncn1Cc1cccc2cccnc12)CC(NCc1cccnc1)CC3 (stereo not drawn)	
2.84	88	O=c1c2c3c(sc2ncn1Cc1cccc2cccnc12)CC(NCc1cccc(Cl)c1)CC3 (stereo not drawn)	
1.9	83	COc1ccc(CNC2CCc3c(sc4ncn(Cc5c(OC)ccc6ccccc56)c(=O)c34)C2)cn1 (stereo not drawn)	
0.97	90	O=c1c2c3c(sc2ncn1Cc1cccc2cccnc12)CC(Nc1ccc(F)cc1)CC3 (stereo not drawn)	
0.73	94	COc1ccc(Cn2cnc3sc4c(c3c2=O)CCC(NC2CCCC2)C4)c2ccccc12 (stereo not drawn)	IC50 [7]: 13.8 µM
0.58	96	COc1ccc(Cn2cnc3sc4c(c3c2=O)CCC(NCc2c(C)noc2C)C4)c2ccccc12 (stereo not drawn)	Ratio IC50 [1]: 31; inhibition [3]: Active; inhibition [4]: Dose-dependent effect; IC50 [5]: 18 µM; Ratio IC50 [6]: 222; IC50 [7]: 129 µM
0.39	97	N#Cc1ccc(CNC2CCc3c(sc4ncn(Cc5cccc6cccnc56)c(=O)c34)C2)cc1 (stereo not drawn)	Ratio IC50 [1]: > 256; IC50 [5]: > 100 µM; Ratio IC50 [6]: 108; IC50 [7]: 42.1 µM
